Among the data in ChEMBL document CHEMBL3576784, “Azolylthioacetamide: A Highly Promising Scaffold for the Development of Metallo-β-lactamase Inhibitors” (ACS Med Chem Lett, 2015) are MIC and inhibition values, retold here.

Activity calls are given as the source filed them. The rule behind the calls is not given here.

For one experiment, the system named is Klebsiella pneumoniae. As to the kind of experiment: Inhibition of Klebsiella pneumoniae metallo-beta-lactamase expressed in Escherichia coli BL21(DE3) assessed as imipenem antimicrobial MIC incubated at 37 degC for 12 hrs by macrodilution (tube) broth method.
The target in experiment [1] is Beta-lactamase (Aeromonas veronii) (UniProt O31272). Briefly: Inhibition of Aeromonas veronii metallo-beta-lactamase ImiS expressed in Escherichia coli BL21(DE3) assessed as imipenem antimicrobial MIC incubated at 37 degC for 12 hrs by macrodilution (tube) broth method. A digest of the protocol:
(§1)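 β-Lactam antibiotic MIC (μg/mL) against E. coli BL21(DE3) carrying plasmids pMSZ02-CcrA, pET26b-NDM-1, pET26b-ImiS or pET26b-L1. Measured with and without test compound at 16 μg/mL.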

Experiment [2] has as its target T1, Beta-lactamase IMP-1 (Pseudomonas aeruginosa) (UniProt Q8G9Q0).
T1 sequence (whole entry): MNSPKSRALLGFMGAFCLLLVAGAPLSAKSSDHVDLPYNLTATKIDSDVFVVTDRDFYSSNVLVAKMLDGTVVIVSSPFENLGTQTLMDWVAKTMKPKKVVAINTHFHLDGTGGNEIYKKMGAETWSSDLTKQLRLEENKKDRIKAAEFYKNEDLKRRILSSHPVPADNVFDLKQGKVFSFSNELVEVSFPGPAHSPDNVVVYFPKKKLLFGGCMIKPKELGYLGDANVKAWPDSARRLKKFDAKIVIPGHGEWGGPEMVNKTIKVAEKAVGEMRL
Briefly: Inhibition of Pseudomonas aeruginosa metallo-beta-lactamase IMP1 expressed in Escherichia coli BL21(DE3) assessed as imipenem antimicrobial MIC incubated at 37 degC for 12 hrs by macrodilution (tube) broth method (reference value: […] ug/mL).

Experiment [3] addresses Beta-lactamase L1 (Stenotrophomonas maltophilia) (UniProt P52700). As to the kind of experiment: Inhibition of Stenotrophomonas maltophilia metallo-beta-lactamase L1 expressed in Escherichia coli BL21(DE3) assessed as cefalexin V antimicrobial MIC incubated at 37 degC for 12 hrs by macrodilution (tube) broth method (reference value: 8 ug/mL). Summed up:
as §1

Experiment [4] shares this target. Briefly: Inhibition of Stenotrophomonas maltophilia metallo-beta-lactamase L1 expressed in Escherichia coli BL21(DE3) up to 10 uM using cefazolin V substrate pre-incubated for 30 mins by Lineweaver-Burk plot method.
Experiment [5] addresses Metallo-beta-lactamase type 2 (Bacteroides fragilis) (UniProt P25910). As to the kind of experiment: Inhibition of Bacteroides fragilis metallo-beta-lactamase CcrA expressed in Escherichia coli BL21(DE3) up to 10 uM using cefazolin V substrate pre-incubated for 30 mins by Lineweaver-Burk plot method.
Experiment [6] in a line: Inhibition of metallo-beta-lactamase NDM1 (unknown origin) expressed in Escherichia coli BL21(DE3) assessed as cefalexin V antimicrobial MIC incubated at 37 degC for 12 hrs by macrodilution (tube) broth method (reference value: 4 ug/mL). A digest of the protocol: as §1
Experiment [7] addresses Metallo-beta-lactamase type 2 (Bacteroides fragilis) (UniProt P25910). As to the kind of experiment: Inhibition of Bacteroides fragilis metallo-beta-lactamase CcrA expressed in Escherichia coli BL21(DE3) assessed as cefalexin V antimicrobial MIC incubated at 37 degC for 12 hrs by macrodilution (tube) broth method (reference value: 4 ug/mL). A digest of the protocol: as §1

The nature of experiment [8]: Inhibition of metallo-beta-lactamase NDM1 (unknown origin) expressed in Escherichia coli BL21(DE3) up to 10 uM using cefazolin V substrate pre-incubated for 30 mins by Lineweaver-Burk plot method.

Sequence of Metallo-beta-lactamase type 2 (Bacteroides fragilis) (P25910 whole entry): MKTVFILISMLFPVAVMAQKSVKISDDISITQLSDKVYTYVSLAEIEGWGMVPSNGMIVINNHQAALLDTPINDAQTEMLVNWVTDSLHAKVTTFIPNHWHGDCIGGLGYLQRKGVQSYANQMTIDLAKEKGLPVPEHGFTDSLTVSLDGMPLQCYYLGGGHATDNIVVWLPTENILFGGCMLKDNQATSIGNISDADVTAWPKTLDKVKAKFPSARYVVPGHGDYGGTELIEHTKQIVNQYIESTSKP
Sequence of Beta-lactamase L1 (Stenotrophomonas maltophilia) (P52700 34-290 limits assumed): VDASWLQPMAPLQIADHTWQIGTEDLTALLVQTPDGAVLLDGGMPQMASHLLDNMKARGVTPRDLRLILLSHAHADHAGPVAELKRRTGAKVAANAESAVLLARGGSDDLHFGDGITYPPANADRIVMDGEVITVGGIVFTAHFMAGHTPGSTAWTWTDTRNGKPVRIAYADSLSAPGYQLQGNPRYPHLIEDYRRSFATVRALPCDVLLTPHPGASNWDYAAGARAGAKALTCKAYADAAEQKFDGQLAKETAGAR
Sequence of Beta-lactamase (Aeromonas veronii) (O31272 as listed by the source): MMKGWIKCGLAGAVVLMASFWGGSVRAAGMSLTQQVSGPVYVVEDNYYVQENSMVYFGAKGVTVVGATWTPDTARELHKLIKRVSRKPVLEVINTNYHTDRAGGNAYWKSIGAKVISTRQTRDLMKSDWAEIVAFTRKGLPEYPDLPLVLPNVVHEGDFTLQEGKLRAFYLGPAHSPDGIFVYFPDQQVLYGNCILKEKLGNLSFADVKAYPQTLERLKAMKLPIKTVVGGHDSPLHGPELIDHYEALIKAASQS

As to `O=C(CSc1nnc(-c2ccccc2C(=O)O)[nH]1)Nc1ccc([N+](=O)[O-])cc1`, the MIC in the experiment on Klebsiella pneumoniae was 0.5 µg/mL; in experiment [1], 0.5 µg/mL; in experiment [2], 0.25 µg/mL; in experiment [3], 16 µg/mL; in [6], 4 µg/mL; in experiment [7] it was 2 µg/mL. For the same molecule, the inhibition result in experiment [4], in [5] and in [8] was “inactive” each time.
For the molecule `O=C(CSc1nnc(-c2ccccc2C(=O)O)[nH]1)Nc1nc2ccccc2s1`, the MIC is 0.5 µg/mL with Klebsiella pneumoniae; 1 µg/mL in [1]; under 0.125 µg/mL in [2]; 8 µg/mL in experiment [3]; 4 µg/mL in experiment [6]; under 0.125 µg/mL in [7]. For the same molecule, the inhibition entry in experiment [4], in experiment [5] and in experiment [8] was “inactive” in each case.
Regarding `O=C(O)CCc1nnc(SCC(=O)Nc2ccccc2)[nH]1`, the inhibition entry in [4], in experiment [5] and in experiment [8] was “inactive” each time.
Regarding `O=C(CSc1nnc(-c2ccccc2C(=O)O)[nH]1)Nc1ccccc1[N+](=O)[O-]`, the MIC with Klebsiella pneumoniae was 0.5 µg/mL; in experiment [1], under 0.125 µg/mL; in experiment [2], under 0.125 µg/mL; in experiment [3], over 128 µg/mL; in experiment [6] it was 4 µg/mL; in experiment [7] it was 0.25 µg/mL. Further, the inhibition result in [4], in experiment [5] and in [8] was “inactive” in each case.
For the molecule `O=C(CSc1nnc(-c2ccccc2C(=O)O)[nH]1)NCc1ccccc1`, the MIC with Klebsiella pneumoniae was 0.5 µg/mL; in experiment [1] it was 1 µg/mL; in [2] it was under 0.125 µg/mL; in experiment [3], 16 µg/mL; in experiment [6], 4 µg/mL; in experiment [7], 4 µg/mL. Also, the inhibition result in experiment [4], in experiment [5] and in [8] was “inactive” in each case.
With `O=C(CSc1nnc(-c2ccccc2C(=O)O)[nH]1)Nc1ccccc1Cl`, the MIC in the experiment with Klebsiella pneumoniae is 0.5 µg/mL; in experiment [1] it was 0.25 µg/mL; in [2] it was under 0.125 µg/mL; in [3], 64 µg/mL; in [6], 4 µg/mL; in experiment [7], 2 µg/mL. In addition, the inhibition result in experiment [4], in experiment [5] and in experiment [8] was “inactive” in each case.
`O=C(CSc1nnc(-c2ccccc2C(=O)O)[nH]1)Nc1ccccc1`: the MIC in the experiment on Klebsiella pneumoniae is 0.5 µg/mL; in experiment [1], 1 µg/mL; in experiment [2], 0.25 µg/mL; in experiment [3], 8 µg/mL; in experiment [6], 4 µg/mL; in experiment [7], 4 µg/mL. The inhibition entry in [4], in experiment [5] and in experiment [8] was “inactive” each time.
On to `O=C(CSc1nnc(-c2ccccc2C(=O)O)[nH]1)Nc1cccc([N+](=O)[O-])c1`, for which the MIC with Klebsiella pneumoniae was 0.5 µg/mL; in experiment [1], 0.25 µg/mL; in experiment [2], under 0.125 µg/mL; in experiment [3], 8 µg/mL; in experiment [6], 4 µg/mL; in experiment [7], 2 µg/mL. The inhibition entry in [4], in experiment [5] and in experiment [8] was “inactive” each time.
Regarding `O=C(O)CCc1nnc(SCC(=O)Nc2nc3ccccc3s2)[nH]1`, the inhibition entry in experiment [4], in experiment [5] and in experiment [8] was “inactive” throughout.
Take `O=C(CSc1nnc(-c2ccccc2C(=O)O)[nH]1)Nc1nc2ccccc2[nH]1`: the MIC with Klebsiella pneumoniae amounted to 0.5 µg/mL; in experiment [1], 1 µg/mL; in [2], 0.25 µg/mL; in experiment [3] it was 8 µg/mL; in [6], 4 µg/mL; in experiment [7], 4 µg/mL. Further, the inhibition entry in experiment [4], in experiment [5] and in experiment [8] was “inactive” each time.
Consider `O=C(O)CCc1nnc(SCC(=O)Nc2ccc(Cl)cc2)[nH]1`, for which the inhibition entry in [4], in experiment [5] and in experiment [8] was “inactive” in each case.
In the case of `O=C(O)CCc1nnc(SCC(=O)Nc2nc3ccccc3[nH]2)[nH]1`, the inhibition entry in experiment [4], in [5] and in experiment [8] was “inactive” each time.
For the molecule `O=C(O)CCCc1nnc(SCC(=O)Nc2nc3ccccc3[nH]2)[nH]1`, the inhibition entry in experiment [4], in experiment [5] and in [8] was “inactive” each time.
Take `O=C(CSc1nnc(-c2ccccc2C(=O)O)[nH]1)Nc1cccc(Cl)c1`: the MIC is 0.5 µg/mL in the experiment on Klebsiella pneumoniae; under 0.125 µg/mL in experiment [1]; under 0.125 µg/mL in experiment [2]; 64 µg/mL in experiment [3]; 4 µg/mL in experiment [6]; 0.5 µg/mL in [7]. In addition, the inhibition result in experiment [4], in experiment [5] and in experiment [8] was “inactive” each time.
For `O=C(CSc1nnc(-c2ccccc2C(=O)O)[nH]1)Nc1ccc(Cl)cc1`, the MIC is 0.5 µg/mL in the experiment with Klebsiella pneumoniae; 0.5 µg/mL in experiment [1]; 0.25 µg/mL in [2]; 8 µg/mL in [3]; 4 µg/mL in [6]; under 0.125 µg/mL in [7]. In addition, the inhibition entry in experiment [4], in [5] and in experiment [8] was “inactive” throughout.
